In ChEMBL document CHEMBL3875225, “Design, synthesis and biological evaluation of 7-(aryl)-2,3-dihydro-[1,4]dioxino[2,3-g]quinoline derivatives as potential Hsp90 inhibitors and anticancer agents” (Bioorg Med Chem, 2017) one finds IC50, inhibition and Activity data, which are given here for 21 molecules.

Each structure is given as a SMILES string. Activity calls are given as the source filed them. The calls are words filed in the database; no cut-off is given here.

Data set [1] in a line: Antiproliferative activity against human MCF7 cells after 48 hrs by MTT assay. It counts as functional, cell-based. The following applies: for IC50: Homo sapiens, MCF7, 48 h. An outline of the steps:
(§1)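 5000 cells seeded per well in RPMI complete medium; next day medium replaced with medium containing a range of compound concentrations, with a no-drug control and 17-AAG as reference. After 48 h at 37 °C, 5% CO2, MTT (4 mg/mL solution) added for 3 h. Formazan dissolved in DMSO, absorbance read at 540 nm. Triplicate determinations; mean SD from dose-response curves of three independent experiments.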

Data set [2] can be described thus: Antiproliferative activity against human A549 cells after 48 hrs by MTT assay. The following applies: for IC50: Homo sapiens, A549, 48 h. It counts as functional, cell-based. In a few lines:
as §1
A general note: Formazan colour is commonly taken as a measure of viable cells.

A short description of data set [3]: Antiproliferative activity against human DU145 cells after 48 hrs by MTT assay. The data set is classed as functional, cell-based, DU-145. As to conditions: for IC50: Homo sapiens, DU-145, 48 h. In a few lines:
as §1

Data set [4] addresses T1, Heat shock protein HSP90 (Homo sapiens) (UniProt P07900+P08238). The experiment in a line: Inhibition of HSP90 in human MCF7 cells assessed as decrease in Her2 protein expression at 50 uM after 24 hrs by Western blot method relative to control. It counts as cell-based. In a few lines:
(§2)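 MCF-7 cells seeded at 10⁶ per 25 cm² flask and treated 24 h with 50 µM compound; DMSO vehicle control, 0.5 μM 17-AAG reference. Lysis in Tris-HCl pH 7.4 buffer with protease/phosphatase inhibitors. 50 µg protein resolved on 10% SDS-PAGE, transferred to PVDF, blocked 2 h in 5% skim milk/TBST at 4 °C. Probed 2 h with rabbit anti-Her-2 and anti-Hsp-70 (1:3000); β-tubulin also blotted.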
In general terms: A western blot detects proteins with antibodies after separation by electrophoresis.

Data set [5] addresses T1, Heat shock protein HSP90 (Homo sapiens). Description: Inhibition of HSP90 in human MCF7 cells assessed as induction of HSP70 protein expression at 50 uM after 24 hrs by Western blot method relative to control. The data set is classed as cell-based. In a few lines: as §2
Data set [6] can be described thus: Effect on beta-tubulin protein expression in human MCF7 cells at 50 uM after 24 hrs by Western blot method. The following applies: mcf7, 24 h. It counts as cell-based. An outline of the steps:
as §2

For `COc1ccc(-c2cc(C(=O)O)c3cc4c(cc3n2)OCCO4)cc1`, the 50% inhibitory concentration (IC50) in data set [1], in data set [2] and in data set [3] was over 100 µM each time.

Turning to `COc1ccc(-c2cc(CO)c3cc4c(cc3n2)OCCO4)cc1`, the IC50 (in general, the concentration needed to halve the response being measured) is 24 µM in data set [1], over 100 µM in data set [2] and 21.4 µM in data set [3]. The inhibition (as a rule, the drop in the measured response relative to a control, in per cent) in data set [4] was over 50%. In addition, in data set [5], the inhibition entry was “Active”. In addition, the Activity entry in data set [6] was “Non-Toxic”.

Take `CC(=O)Nc1ccc(-c2cc(C(=O)O)c3cc4c(cc3n2)OCCO4)cc1`: the IC50 in data set [1], in data set [2] and in data set [3] was over 100 µM in each case.

Turning to `COc1ccc(-c2cc(CO)c3cc4c(cc3n2)OCCO4)cc1O`, the results for the IC50 in data set [1], in data set [2] and in data set [3] were 40 µM, 94.2 µM and 89.7 µM, respectively. Also, the inhibition in data set [4] is over 50%. Besides, the inhibition entry in data set [5] is “Active”. In addition, in data set [6], the Activity entry is “Non-Toxic”.

For the molecule `Oc1ccc(/C=N/c2ccc3c(c2)OCCO3)cc1`, the Activity in data set [1], in data set [2] and in data set [3] was over 100 µM throughout.

Turning to `COc1cc(/C=N/c2ccc3c(c2)OCCO3)cc(OC)c1OC`, the Activity in data set [1], in data set [2] and in data set [3] was over 100 µM in each case.

In the case of `COc1cc(/C=N/c2ccc3c(c2)OCCO3)ccc1O`, the Activity in data set [1], in data set [2] and in data set [3] was over 100 µM throughout.

For the molecule `COc1ccc(-c2cc(CO)c3cc4c(cc3n2)OCCO4)cc1OC`, the IC50 in data set [1] came to 6.7 µM; in data set [2], 82.1 µM; in data set [3] it was 11.5 µM. For the same molecule, in data set [4], the inhibition is over 50%. Also, in data set [5], the inhibition entry is “Active”. Moreover, the Activity result in data set [6] is recorded as “Non-Toxic”.

In the case of `OCc1cc(-c2ccccc2)nc2cc3c(cc12)OCCO3`, the results for the IC50 in data set [1], in data set [2] and in data set [3] were 22.7 µM, over 100 µM and 86.1 µM, respectively. Moreover, the inhibition in data set [4] is over 50%. Further, the inhibition result in data set [5] was “Active”. Further, the Activity result in data set [6] is given as “Non-Toxic”.

With `COc1ccc(-c2cc(C(=O)O)c3cc4c(cc3n2)OCCO4)cc1OC`, the IC50 in data set [1], in data set [2] and in data set [3] was over 100 µM throughout.

In the case of `COc1cc(-c2cc(CO)c3cc4c(cc3n2)OCCO4)ccc1O`, the IC50 in data set [1] came to 25.7 µM; in data set [2] it was 87.8 µM; in data set [3], 86.8 µM. Further, the inhibition in data set [4] is over 50%. Also, the inhibition entry in data set [5] is “Active”. The Activity result in data set [6] is reported as “Non-Toxic”.

Take `COc1cc(-c2cc(C(=O)O)c3cc4c(cc3n2)OCCO4)ccc1O`: the IC50 in data set [1], in data set [2] and in data set [3] was over 100 µM in each case.

On to `C=CCNC1=C2C[C@@H](C)C[C@H](OC)[C@H](O)[C@@H](C)/C=C(\C)[C@H](OC(N)=O)[C@@H](OC)/C=C\C=C(/C)C(=O)NC(=CC1=O)C2=O` [TANESPIMYCIN], for which the IC50 in data set [1] came to 0.192 µM; in data set [2], 0.286 µM; in data set [3] it was 0.282 µM.

With `COc1ccc(/C=N/c2ccc3c(c2)OCCO3)cc1OC`, the Activity in data set [1], in data set [2] and in data set [3] was over 100 µM each time.

In the case of `COc1cc(-c2cc(CO)c3cc4c(cc3n2)OCCO4)cc(OC)c1OC`, the IC50 in data set [1] came out at 4.53 µM; in data set [2], 46.9 µM; in data set [3], 64.2 µM. The inhibition in data set [4] was over 50%. Moreover, the inhibition entry in data set [5] is “Active”. For the same molecule, the Activity result in data set [6] is recorded as “Non-Toxic”.

In the case of `COc1cc(-c2cc(C(=O)O)c3cc4c(cc3n2)OCCO4)cc(OC)c1OC`, the IC50 in data set [1], in data set [2] and in data set [3] was over 100 µM throughout.

Regarding `O=C(O)c1cc(-c2ccccc2)nc2cc3c(cc12)OCCO3`, the IC50 in data set [1], in data set [2] and in data set [3] was over 100 µM throughout.

On to `COc1ccc(-c2cc(C(=O)O)c3cc4c(cc3n2)OCCO4)cc1O`, for which the IC50 in data set [1], in data set [2] and in data set [3] was over 100 µM each time.

Regarding `O=C(O)c1cc(-c2ccc(O)cc2)nc2cc3c(cc12)OCCO3`, the IC50 in data set [1], in data set [2] and in data set [3] was over 100 µM each time.

With `O=C(O)c1cc(-c2cccc(O)c2)nc2cc3c(cc12)OCCO3`, the IC50 in data set [1], in data set [2] and in data set [3] was over 100 µM throughout.

Consider `Cc1ccc(-c2cc(C(=O)O)c3cc4c(cc3n2)OCCO4)cc1`, for which the half-maximal inhibitory concentration (IC50) in data set [1], in data set [2] and in data set [3] was over 100 µM in each case.
